This is a sample that favours compounds with a hit; in the whole collection about 2.6% have one here.
CHT PAM = CHT positive allosteric modulators, primary screen, cell-based, membrane potential dye, choline EC20. AID 488977, 2010. High affinity choline transporter 1 (Homo sapiens), Q9GZV3. 310,000 tested, 0.49% active. CHT-expressing cells; active compounds read high; LV-AA mutant CHT in HEK293 cells. B-score at 10 µM;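 active means initial fluorescence not abnormally high and integrated response B-score, plate-corrected, over 3 SD above library mean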
Cl transport mod = KCC2 cotransporter modulators, thallium flux, primary screen, cell-based, HEK293 KCC2, FluoZin-2 fluorescence, MLSMR. KCC2 cells, thallium flux FluoZin-2 fluorescence. Solute carrier family 12 member 5 (Homo sapiens), Q9H2X9. B-score of Tl+ flux slope (higher = more flux/activation; lower = inhibition) at 10 µM. 190,000 tested, 2.2% active. AID 1456, 2008;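 active means thallium flux slope and its plate-corrected score both differing from the plate sample mean at a set confidence after two filtering rounds, in either direction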;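 further: slope of fluorescence scaled to starting intensity during 10 to 20 s after thallium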
CHT block = inhibitors of human choline transporter CHT; High affinity choline transporter 1 (Homo sapiens), Q9GZV3; CHT-expressing cells, membrane potential dye, choline response; active compounds read low; B-score at 10 µM; 310,000 tested, 0.86% active; AID 488975, 2010;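 active means B-score over 3 SD under the library average, and starting fluorescence ratio not unusually high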;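 further: choline stimulus applied at its EC90 after an EC20 pre-addition; B-score computed on integrated fluorescence ratio after choline addition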
Rad51 HR inh = human RAD51 strand exchange inhibitors, primary screen, biochemical, fluorescence; inhibition, % at 10 µM; DNA repair protein RAD51 homolog 1 (Homo sapiens), Q06609; 200,000 tested, 0.085% active; hRad51 DNA strand exchange, fluorescence dequenching;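 active means inhibition above 40% at the single screening dose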;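 further: 0% = DMSO control wells and 100% = blanks with heterologous ssDNA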
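material = hRad51 filaments on single-stranded DNA | reagent = Donor/quencher-labelled 47-bp dsDNA substrate | compound = 10 µM final, single point | schedule = strand-exchange reaction 15 min at room temperature | measured by = fluorescein emission 520 nm, excitation 485 nm | read-out basis = % inhibition versus plate control and blank means | benchmarks = plate controls and plate blanks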
KCC2 sec1 = KCC2 modulators in sodium-free buffer, confirmation, cell-based, HEK293 KCC2, thallium flux, secondary assay. shares compounds with Cl transport mod. FluoZin2 fluorescence; active compounds read high. normalised thallium flux (F/F0 slope) at 10 µM. 3,700 tested, 15% active;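 active means thallium flux slope above the same plate's solvent-only control mean plus 3 SD; inconclusive means the two replicate wells disagree; inactive means no significant difference from solvent-only control wells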
KCC2 bumet counter = thallium flux persisting under bumetanide in KCC2 cells, confirmation, counter-screen for KCC2 modulator project, cell-based, HEK293 KCC2, FluoZin2, secondary assay 3. shares compounds with Cl transport mod. HEK293-KCC2 + bumetanide/ouabain; active compounds read high. normalized thallium flux at 10 µM. 3,700 tested, 49% active. AID 1714, 2009;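 active means thallium entry rate above the same plate's blocked-transporter control wells by more than 3 SD; inconclusive means the two repeat wells disagree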;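 further: raw slope of fluorescence over initial fluorescence between 10 and 20 s after thallium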
KCC2 secondary2 = KCC2 modulators without ouabain present, confirmation, cell-based, HEK293 KCC2, thallium flux, FluoZin2, secondary assay 2; shares compounds with Cl transport mod; thallium flux FluoZin2 fluorescence; actives lie on both sides; F/F0 rise rate, 10–20 s post-thallium; normalized thallium flux at 10 µM; 3,700 tested, 23% active; AID 1715, 2009;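 active means thallium flux slope more than 3 SD above or below the plate's solvent-only control mean, mostly below; inconclusive means the two repeat wells disagreed; inactive means no significant shift from solvent-only controls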;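 further: raw slope with 0.1% DMSO as baseline and bumetanide as block control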
HEK293 Tl flux = thallium flux modulation in parental HEK cells, confirmation, counter-screen for KCC2 modulator project, cell-based, counterscreen 1. HEK293 parental cells, thallium flux FluoZin2, ouabain; baseline-ratio fluorescence slope, 10–20 s after thallium. thallium flux rate (normalised fluorescence) at 10 µM. 3,700 tested, 46% active. AID 1716, 2009. shares compounds with Cl transport mod;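 active means thallium flux rate significantly above the same plate's solvent-only control wells, beyond their mean plus 3 SD; inconclusive means the two replicate wells gave conflicting results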
KCC2 retest ouab = KCC2 inhibitors and activators, ouabain retest, confirmation, HEK-KCC2 cells; AID 1717, 2009; shares compounds with Cl transport mod; raw Tl+ flux slope (below DMSO = inhibition, above = activation) at 10 µM; 3,700 tested, 48% active; HEK293-KCC2, thallium flux FluoZin2 fluorescence; bidirectional: low = inhibitor, high = activator;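 active means thallium flux slope beyond 3 SD from same-plate DMSO control mean in most replicates, usually higher, sometimes lower; inconclusive means repeat tests gave conflicting results; inactive means no significant difference from controls in most replicates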;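 further: slope of initial-normalized fluorescence between seconds 10 and 20 after thallium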
HEK counter2 = native HEK Tl+ uptake effects, second counter-screen – HEK cells, counterscreen 2, counter-screen for KCC2 modulator project, confirmation | shares compounds with Cl transport mod | AID 1718, 2009 | thallium flux slope at 10 µM | 3,700 tested, 33% active | HEK293 parental, thallium flux FluoZin-2 fluorescence slope;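 active means thallium flux slope above the same plate's solvent-control mean plus 3 SD in both duplicate wells; inconclusive means duplicate wells that disagreed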;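 further: run without ouabain in cells lacking the KCC2 cotransporter; slope of fluorescence scaled to its starting value between 10 and 20 s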
Starred values were filed as active, the others as inactive; i = inactive; ? = inconclusive; . = no result shown.

SMILES	CHT PAM	Cl transport mod	CHT block	Rad51 HR inh	KCC2 sec1	KCC2 bumet counter	KCC2 secondary2	HEK293 Tl flux	KCC2 retest ouab	HEK counter2
Cc1ccc2ncnc(Nc3ccccc3)c2c1	i	-0.26	i	2	.	.	.	.	.	.
Nc1nnc(CCOc2ccc(Cl)cc2)s1	i	0.15	i	-11	.	.	.	.	.	.
O=C(CSc1nnc(CNC(=O)c2cccs2)o1)Nc1ccc(Br)cc1	i	.	i	.	.	.	.	.	.	.
S=c1nc(-c2ccccc2)n(CCCN2CCOCC2)c2c1CCCC2	i	12*	i	4	0.018*	0.024*	0.034	0.026*	0.037*	?
COc1ccc(C(=O)NCC2CCCN2S(=O)(=O)c2cccs2)cc1 (stereo not drawn)	i	.	i	.	.	.	.	.	.	.
O=c1cc(/N=C/c2coc3cc(Br)ccc3c2=O)[nH]c(=S)[nH]1	i	9.5*	i	15	0.014*	0.045*	0.034	0.0089*	0.026	0.011
O=C(c1cccc(S(=O)(=O)N2CCN(c3ccccc3)CC2)c1)N1CCN(c2ccccc2O)CC1	i	.	i	.	.	.	.	.	.	.
O=C(CSc1nc2ccccc2c(=O)n1Cc1ccco1)NCCN1C(=O)CSC1=O	i	0.024	i	-21	.	.	.	.	.	.
CC(C)(C)C1CCc2sc(C(=O)NNC(=O)CCl)cc2C1 (stereo not drawn)	.	3.3*	.	2	0.0071	0.017*	0.03	0.017*	?	0.014*
O=C(CSc1nc2ccccc2n1CCc1ccccc1)NC1CCS(=O)(=O)C1 (stereo not drawn)	i	7.2*	i	-8	0.01	0.021*	0.031	0.011*	0.028*	0.011*
Cc1cc(C)n(-c2nc(NCC(C)O)c3c4c(sc3n2)COC(C)(C)C4)n1 (stereo not drawn)	i	0.33	i	10	.	.	.	.	.	.
O=C(Nc1ccccc1)O/N=C/c1ccccc1Cl	i	-5.7*	i	8	0.0076	0.0057	0.032	0.0072	0.02	0.011
Cc1[nH][nH]c(=O)c1C(c1ccc(-c2ccc(F)cc2)o1)c1c(C)[nH][nH]c1=O	i	-5.2*	i	1	0.017	0.0046	0.025*	0.0074	0.013	0.011
Cc1sc(NC(=S)NC(=O)c2ccco2)c(C#N)c1C	i	22*	i	10	0.006	0.022*	?	0.023*	0.03*	0.019*
N#CC1=C(N)N=C(SCc2ccccc2)C(C(N)=O)C12CCCCC2 (stereo not drawn)	i	-5.5*	i	6	0.007	0.0094*	?	0.0076	0.014*	0.01
C/C(=N\NC(=O)c1c(Br)c(C)nn1C)c1cccc(NC(=O)C2CCC2)c1	i	-5.2*	i	.	0.0055	0.0047	0.027	0.0071	0.017	0.0096
Cc1ccc(-c2nn(Cc3ccccc3)cc2/C=C/C(=O)O)cc1C	i	-8.1*	i	-7	0.008	0.005	0.021*	0.008	0.011*	0.01
CC1Cc2ccccc2N1C(=O)CSc1ncc(-c2ccc(F)cc2)n1C (stereo not drawn)	i	-4.2*	i	2	0.0055	0.0036	0.024*	0.006*	0.013*	?
COc1ccc(-c2nnc3ccc(SCC(=O)Nc4cc(C)on4)nn23)cc1	.	0.066	.	3	.	.	.	.	.	.
CCOC(=O)C1(Cc2ccc(OC)cc2)CCN(C(=O)CN2CCCCC2=O)CC1	i	1.2	i	-1	.	.	.	.	.	.
Cc1cc(C)n(CC(=O)c2ccccc2)c(=O)c1C#N	i	-0.42	i	-2	0.015	0.0048	0.028	0.0076	0.017	0.01
CN(C)S(=O)(=O)c1ccc(C(=O)Nc2ccccc2C(=O)O)cc1	i	-4.1*	i	-3	0.0094	0.0055	0.029	0.0072	0.022	?
CCc1nnc(NC(=O)c2ccc3ccccc3n2)s1	i	6.4*	i	-1	?	0.027*	0.031	0.013*	?	0.011*
CCOc1ccc(C(C)=O)cc1CN1C(=O)NC2(CCCCCCC2)C1=O	i	-1.6	i	1	.	.	.	.	.	.
C=CCn1c(O)c(N=NC(=O)OCC)c2ccccc21	i	-0.53	i	14	.	.	.	.	.	.
SMILES	CHT PAM	Cl transport mod	CHT block	Rad51 HR inh	KCC2 sec1	KCC2 bumet counter	KCC2 secondary2	HEK293 Tl flux	KCC2 retest ouab	HEK counter2
CCC1CCC2(CC1)NC(CO)(CO)CO2 (stereo not drawn)	i	5*	i	1	0.008	0.0049	0.028	0.008	0.019	0.011*
CCc1cc2ccc(OC)cc2nc1SCC(=O)NNC(=O)c1ccco1	i	17*	i	.	0.0081	0.018*	0.034	0.028*	0.025*	0.014*
COC(=O)c1ccccc1NC(=O)c1ccc(COc2ccccc2)o1	i	-0.47	i	-1	.	.	.	.	.	.
CCOC(=O)c1c(S(=O)(=O)NCC(=O)NCc2cccc(C)c2)c(C)n(C)c1C	i	.	i	.	.	.	.	.	.	.
O=C(Cn1c(-c2ccccc2)c[n+]2ccsc12)c1ccccc1	i	0.84	i	4	.	.	.	.	.	.
O=C(NC(=S)Nc1cnc2ccccc2c1)c1ccccc1	i	21*	i	-7	?	0.041*	0.033	0.012*	0.022*	0.015*
NC(=S)N=Nc1c(O)n(CC(=O)Nc2ccccc2)c2ccccc12	i	.	i	.	.	.	.	.	.	.

Compound activity deposited in PubChem by several laboratories.
